In ChEMBL document CHEMBL1150264, “Design and microwave-assisted synthesis of novel macrocyclic peptides active at melanocortin receptors: discovery of potent and selective hMC5R receptor antagonists” (J Med Chem, 2008):
The source made the active and inactive calls. No cut-off for these calls is given here.

Key:
[1] = target: T1, Melanocortin receptor 3 (Homo sapiens, UniProt P41968); assay: Agonist activity at human melanocortin 3 receptor expressed in HEK293 cells assessed as cAMP accumulation at 10 uM realtive to MT2; type: functional, cell-based
How it was run: (§1)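 cAMP accumulation assay in stably transfected HEK293 cells: 0.5 mM IBMX preincubation, 3 min ligand exposure at 37 °C, [3H]cAMP/PKA binding read-out against a standard curve. The cAMP produced at 10 μM ligand is expressed as percent of that produced by 10 μM MT-II (% max effect).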

[2] = target: T2, Melanocortin receptor 5 (Homo sapiens, UniProt P33032); assay: Agonist activity at human melanocortin 5 receptor expressed in HEK293 cells assessed as cAMP accumulation at 10 uM; type: functional, cell-based; how it was run: as §1
[3] = target: T3, Melanocortin receptor 4 (Homo sapiens, UniProt P32245); assay: Agonist activity at human melanocortin 4 receptor expressed in HEK293 cells assessed as cAMP accumulation at 10 uM realtive to MT2; type: functional, cell-based; how it was run: as §1
[4] = target: T4, Melanocyte-stimulating hormone receptor (Homo sapiens, UniProt Q01726); assay: Agonist activity at human melanocortin 1 receptor expressed in HEK293 cells assessed as cAMP accumulation at 10 uM; type: functional, cell-based; how it was run: as §1
Target sequence in this assay (Q01726 whole entry, looked up): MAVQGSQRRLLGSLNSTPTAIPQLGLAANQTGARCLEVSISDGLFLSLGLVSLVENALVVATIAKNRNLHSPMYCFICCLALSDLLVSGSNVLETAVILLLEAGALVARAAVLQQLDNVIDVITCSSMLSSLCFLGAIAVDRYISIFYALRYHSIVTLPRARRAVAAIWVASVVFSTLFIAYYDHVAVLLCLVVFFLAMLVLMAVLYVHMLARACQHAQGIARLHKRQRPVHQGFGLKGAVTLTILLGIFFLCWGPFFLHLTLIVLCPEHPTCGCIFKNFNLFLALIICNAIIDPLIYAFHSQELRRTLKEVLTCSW

[5] = target: T2, Melanocortin receptor 5; assay: Agonist activity at human melanocortin 5 receptor expressed in HEK293 cells assessed as cAMP accumulation at 10 uM realtive to MT2; type: functional, cell-based; how it was run: as §1
[6] = target: T3, Melanocortin receptor 4; assay: Agonist activity at human melanocortin 4 receptor expressed in HEK293 cells assessed as cAMP accumulation at 10 uM; type: functional, cell-based; how it was run: as §1
[7] = target: T4, Melanocyte-stimulating hormone receptor; assay: Agonist activity at human melanocortin 1 receptor expressed in HEK293 cells assessed as cAMP accumulation at 10 uM realtive to MT2; type: functional, cell-based; how it was run: as §1
Target sequence in this assay (Q01726 whole entry, looked up): as above

[8] = target: T2, Melanocortin receptor 5; assay: Antagonist activity at human melanocortin 5 receptor expressed in HEK293 cells; type: functional, cell-based
How it was run: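 Antagonism at hMC5R in the HEK293 cAMP assay (IBMX, 3 min at 37 °C, [3H]cAMP/PKA read-out). Four antagonist doses spanning 10−10 to 10−6 M were tested against MT-II agonist dose-response curves. pA2 derived by Schild analysis.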

[9] = target: T4, Melanocyte-stimulating hormone receptor; assay: Displacement of [125I]-[Nle4, D-Phe7]alpha-MSH from human melanocortin 1 receptor expressed in HEK293 cells; type: cell-based
How it was run: (§2)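 Whole HEK293 cells stably expressing each hMCR, seeded 48 h before assay (50000 cells/well), washed in MEM with 25 mM bicarbonate. Cells incubated 40 min at 37 °C with unlabeled peptide plus [125I]-NDP-α-MSH (33.06 pM, 20000 cpm/well) in MEM, 25 mM HEPES pH 7.4, 0.2% BSA, 1 mM 1,10-phenanthroline, leupeptin, bacitracin. Cells washed, lysed with NaOH/Triton X-100, and gamma-counted. IC50 by nonlinear fit, two experiments in triplicate […].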
Target sequence in this assay (Q01726 whole entry): as the sequence (Q01726 whole entry, looked up) above

[10] = target: T1, Melanocortin receptor 3; assay: Agonist activity at human melanocortin 3 receptor expressed in HEK293 cells assessed as cAMP accumulation; type: functional, cell-based
How it was run: (§3)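 Stably transfected HEK293 cells seeded 48 h before assay (50000 cells/well), rinsed, preincubated 1 min at 37 °C in Earle's balanced salt solution with 0.5 mM IBMX, then given peptide at varying concentrations for 3 min at 37 °C. Stopped with ice-cold Tris/EDTA and boiling 7 min. cAMP measured by [3H]cAMP competition for PKA against a standard curve. EC50 by nonlinear least-squares fit, mean of two experiments in triplicate.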

[11] = target: T1, Melanocortin receptor 3; assay: Displacement of [125I]-[Nle4, D-Phe7]alpha-MSH from human melanocortin 3 receptor expressed in HEK293 cells; type: cell-based; how it was run: as §2
[12] = target: T2, Melanocortin receptor 5; assay: Displacement of [125I]-[Nle4, D-Phe7]alpha-MSH from human melanocortin 5 receptor expressed in HEK293 cells; type: cell-based; how it was run: as §2
[13] = target: T3, Melanocortin receptor 4; assay: Displacement of [125I]-[Nle4, D-Phe7]alpha-MSH from human melanocortin 4 receptor expressed in HEK293 cells; type: cell-based; how it was run: as §2
[14] = target: T4, Melanocyte-stimulating hormone receptor; assay: Agonist activity at human melanocortin 1 receptor expressed in HEK293 cells assessed as cAMP accumulation; type: functional, cell-based; how it was run: as §3
Target sequence in this assay (Q01726 whole entry): as the sequence (Q01726 whole entry, looked up) above

[15] = target: T2, Melanocortin receptor 5; assay: Agonist activity at human melanocortin 5 receptor expressed in HEK293 cells assessed as cAMP accumulation; type: functional, cell-based; how it was run: as §3
[16] = target: T3, Melanocortin receptor 4; assay: Agonist activity at human melanocortin 4 receptor expressed in HEK293 cells assessed as cAMP accumulation; type: functional, cell-based; how it was run: as §3
[17] = target: T1, Melanocortin receptor 3; assay: Displacement of [125I]-[Nle4, D-Phe7]alpha-MSH from human melanocortin 3 receptor expressed in HEK293 cells at 10 uM; type: cell-based
[18] = target: T3, Melanocortin receptor 4; assay: Displacement of [125I]-[Nle4, D-Phe7]alpha-MSH from human melanocortin 4 receptor expressed in HEK293 cells at 10 uM; type: cell-based
[19] = target: T1, Melanocortin receptor 3; assay: Agonist activity at human melanocortin 3 receptor expressed in HEK293 cells assessed as cAMP accumulation at 10 uM; type: functional, cell-based; how it was run: as §1

T2 sequence (P33032 whole entry): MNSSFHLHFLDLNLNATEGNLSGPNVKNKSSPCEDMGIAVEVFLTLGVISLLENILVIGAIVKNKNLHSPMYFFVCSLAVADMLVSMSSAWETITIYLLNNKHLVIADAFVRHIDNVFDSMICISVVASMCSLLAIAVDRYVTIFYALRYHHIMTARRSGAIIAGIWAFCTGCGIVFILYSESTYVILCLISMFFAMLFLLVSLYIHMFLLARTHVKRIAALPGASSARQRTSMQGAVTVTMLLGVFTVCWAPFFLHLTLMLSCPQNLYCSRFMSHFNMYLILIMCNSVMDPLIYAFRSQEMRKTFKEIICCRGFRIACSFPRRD
T3 sequence (P32245 whole entry): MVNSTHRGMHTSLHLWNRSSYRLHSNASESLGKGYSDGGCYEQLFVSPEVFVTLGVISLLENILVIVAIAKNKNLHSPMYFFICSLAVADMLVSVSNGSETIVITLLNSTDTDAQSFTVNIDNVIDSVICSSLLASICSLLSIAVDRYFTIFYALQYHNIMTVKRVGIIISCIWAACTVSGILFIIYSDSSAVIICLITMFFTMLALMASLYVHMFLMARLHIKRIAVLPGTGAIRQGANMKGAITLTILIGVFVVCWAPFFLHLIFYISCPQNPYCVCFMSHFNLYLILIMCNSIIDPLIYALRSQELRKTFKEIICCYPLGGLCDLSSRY
T1 sequence (P41968 whole entry): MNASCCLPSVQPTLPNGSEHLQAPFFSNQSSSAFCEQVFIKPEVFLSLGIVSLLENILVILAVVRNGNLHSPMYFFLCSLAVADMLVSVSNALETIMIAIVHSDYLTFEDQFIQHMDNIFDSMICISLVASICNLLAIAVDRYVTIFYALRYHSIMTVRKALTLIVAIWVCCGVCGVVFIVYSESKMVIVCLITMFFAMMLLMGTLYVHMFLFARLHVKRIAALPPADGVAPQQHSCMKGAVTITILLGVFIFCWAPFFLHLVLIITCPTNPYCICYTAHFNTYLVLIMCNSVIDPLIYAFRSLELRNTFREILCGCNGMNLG

Row | Compound | Activity [1] [%] | Activity [2] | Activity [3] [%] | Activity [5] [%] | Activity [6] | Activity [7] [%] | IC50 [9] [nM] | EC50 [10] [nM] | IC50 [11] [nM] | IC50 [12] [nM] | IC50 [13] [nM] | EC50 [14] [nM] | other results
1 | N=C(N)NCCC[C@@H]1NC(=O)[C@H](Cc2ccc3ccccc3c2)NC(=O)[C@H](Cc2cnc[nH]2)NC(=O)c2cc([N+](=O)[O-])ccc2SC[C@@H](C(N)=O)NC(=O)[C@H](Cc2c[nH]c3ccccc23)NC1=O | 21 | inactive | 0 | 0 | inactive | 0 |  |  |  |  |  |  | Activity [4]: inactive; pA2 [8]: 8.3
2 | NC(=O)[C@@H]1CSc2ccc([N+](=O)[O-])cc2C(=O)N[C@@H](Cc2cnc[nH]2)C(=O)N[C@H](Cc2ccccc2)C(=O)N[C@@H](CCCN=C(N)N)C(=O)N[C@@H](Cc2c[nH]c3ccccc23)C(=O)N1 |  |  |  |  |  |  | 3.7 | 2 | 40 | 190 | 47 | 2 | EC50 [15]: 44 nM; EC50 [16]: 37 nM
3 | N=C(N)NCCC[C@@H]1NC(=O)[C@@H](Cc2ccccc2)NC(=O)C2(Cc3ccccc3C2)NC(=O)c2cc([N+](=O)[O-])ccc2SC[C@@H](C(N)=O)NC(=O)[C@H](Cc2c[nH]c3ccccc23)NC1=O | 40 | inactive | 0 | 0 | inactive | 52 | > 1000 | > 5000 |  | 560 |  | > 1000 | Activity [17]: inactive; Activity [18]: inactive
4 | N=C(N)NCCC[C@@H]1NC(=O)[C@@H](Cc2ccccc2)NC(=O)[C@@H]2CCCN2C(=O)c2cc([N+](=O)[O-])ccc2SC[C@@H](C(N)=O)NC(=O)[C@H](Cc2c[nH]c3ccccc23)NC1=O | > 100 | inactive | 0 | 0 | inactive | 0 | > 1000 | > 1000 | 380 | 58 | > 1000 |  | Activity [4]: inactive
5 | NC(=O)[C@@H]1CSc2ccc([N+](=O)[O-])cc2C(=O)N[C@@H](Cc2cnc[nH]2)C(=O)N[C@H](Cc2ccccc2)C(=O)N[C@@H](CCCN=C(N)N)C(=O)N[C@@H](Cc2ccc3ccccc3c2)C(=O)N1 |  |  |  |  |  |  | 180 | 56 | 610 | 340 | > 1000 | 71 | 
6 | N=C(N)NCCC[C@@H]1NC(=O)[C@@H](Cc2ccccc2)NC(=O)[C@H](Cc2cnc[nH]2)NC(=O)c2cc([N+](=O)[O-])ccc2SC[C@@H](C(N)=O)NC(=O)[C@@H](Cc2c[nH]c3ccccc23)NC1=O | 0 | inactive | 1 | 0 | inactive | 105 | 1000 |  |  | > 2000 | > 1000 | 100 | Activity [19]: inactive; Activity [17]: inactive
7 | N=C(N)NCCC[C@@H]1NC(=O)[C@@H](Cc2ccccc2)NC(=O)[C@H](CC2CCCCC2)NC(=O)c2cc([N+](=O)[O-])ccc2SC[C@@H](C(N)=O)NC(=O)[C@H](Cc2c[nH]c3ccccc23)NC1=O | > 100 | inactive | 0 | 0 | inactive | 92 | > 2000 | > 4000 | > 1000 | 38 |  | 810 | Activity [18]: inactive
8 | NC(=O)[C@@H]1CSc2ccc([N+](=O)[O-])cc2C(=O)N[C@@H](Cc2cnc[nH]2)C(=O)N[C@@H](Cc2ccc3ccccc3c2)C(=O)N[C@@H](CCCN=C(N)N)C(=O)N[C@@H](Cc2c[nH]c3ccccc23)C(=O)N1 |  |  |  |  |  |  |  |  |  |  |  |  | IC50 ([9]; hek293): > 2000 nM; EC50 ([10]; hek293): 50 nM; IC50 ([11]; hek293): > 1000 nM; IC50 ([12]; hek293): 130 nM; IC50 ([13]; hek293): > 5000 nM
